Laboratory results published in ChEMBL document CHEMBL1128548, “Synthesis and evaluation of 5-amino-5,6,7,8-tetrahydroquinolinones as potential agents for the treatment of Alzheimer's disease” (J Med Chem, 1995).
“And” between values parts separate entries of the source, which are not always exact repeats. Equal values may be shown once. The source made the active and inactive calls.

Experiments:
Acetylcholinesterase = target: T1, Acetylcholinesterase (Rattus norvegicus, UniProt P37136); assay: Acetylcholinesterase inhibitory activity in rat striatal homogenates
T1 sequence (P37136 whole entry): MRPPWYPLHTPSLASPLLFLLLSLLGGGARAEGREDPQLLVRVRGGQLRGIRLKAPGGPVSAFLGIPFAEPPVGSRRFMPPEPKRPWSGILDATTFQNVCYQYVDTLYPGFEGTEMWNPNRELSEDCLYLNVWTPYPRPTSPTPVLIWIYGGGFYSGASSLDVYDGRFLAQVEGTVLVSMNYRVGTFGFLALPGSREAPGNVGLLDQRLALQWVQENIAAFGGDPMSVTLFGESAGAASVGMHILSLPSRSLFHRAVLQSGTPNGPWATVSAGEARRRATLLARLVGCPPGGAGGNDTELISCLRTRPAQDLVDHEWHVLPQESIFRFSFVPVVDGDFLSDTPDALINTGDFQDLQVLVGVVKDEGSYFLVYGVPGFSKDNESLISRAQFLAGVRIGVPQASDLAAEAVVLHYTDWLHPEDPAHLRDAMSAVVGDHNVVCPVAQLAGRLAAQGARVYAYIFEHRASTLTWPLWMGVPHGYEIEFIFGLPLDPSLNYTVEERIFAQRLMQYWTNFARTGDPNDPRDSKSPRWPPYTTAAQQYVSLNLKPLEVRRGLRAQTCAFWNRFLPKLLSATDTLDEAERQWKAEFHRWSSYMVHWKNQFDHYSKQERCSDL

Mus musculus [1] = assay: Active dose for reversal of Scopolamine dementia activity in mouse following s.c. administration.; assay type: functional
Method in brief: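 Male CFW mice, 15 per group (vehicle/vehicle, scopolamine/vehicle, scopolamine/drug). Scopolamine hydrobromide 3.0 mg/kg sc 30 min before training, then test compound in distilled water 5 min before. One-trial dark passive avoidance, retested 24 h later without injection or shock. Cutoff is the second-longest scopolamine/vehicle latency. Dose is active when 20% of animals exceed cutoff. Test valid if cutoff <120 s.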

Mus musculus [2] = species: Mus musculus; assay: Active dose for reversal of Scopolamine dementia(SDDA) activity in mouse; NA =' not active'; assay type: functional, organism-based
Method in brief: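 Male CFW mice, 15 per group (vehicle/vehicle, scopolamine/vehicle, scopolamine/drug). Scopolamine hydrobromide 3.0 mg/kg sc 30 min before training, test compound in distilled water 5 min before. Step-through passive avoidance retested 24 h later without shock, recording latency. Cutoff is the second-longest scopolamine/vehicle latency. A dose is active if 20% of mice exceed the cutoff.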

| SMILES | IC50 (Acetylcholinesterase) [µM] | Active dose (Mus musculus [1]) | Active dose (Mus musculus [2]) |
| --- | --- | --- | --- |
| CC(C)=CCn1c2c(ccc1=O)C(NCCc1cc(Cl)cc(Cl)c1)CCC2 (stereo not given) | 0.8 | – | – |
| CCCn1c2c(ccc1=O)C(NC1Cc3ccccc3C1)CCC2 (stereo not given) | 3.91 | 1 mg/kg | – |
| Cc1ccc(CCNC2CCCc3c2ccc(=O)n3C)cc1 (stereo not given) | 18.2 | – | – |
| CCCCCCCCCCn1c2c(ccc1=O)C(NCCc1ccc(Cl)c(Cl)c1)CCC2 (stereo not given) | 33.7 | – | – |
| COc1cccc(CCNC2CCCc3c2ccc(=O)n3CC=C(C)C)c1 (stereo not given) | 1.1 | – | – |
| CC(C)=CCn1c2c(ccc1=O)C(NCCc1cc(Cl)ccc1Cl)CCC2 (stereo not given) | 1.36 | – | – |
| O=c1ccc2c(n1Cc1ccccc1)CCCC2NCCc1ccc(Cl)c(Cl)c1 (stereo not given) | 17.3 | – | – |
| CC(C)Cn1c2c(ccc1=O)C(NCCc1ccc(Cl)c(Cl)c1)CCC2 (stereo not given) | 23.4 | – | – |
| Cn1c2c(ccc1=O)C(NCc1ccccc1)CCC2 (stereo not given) | > 100 | – | – |
| CC(C)=CCn1c2c(ccc1=O)C(NCCc1ccc(O)cc1)CCC2 (stereo not given) | 0.4 | – | – |
| CCCn1c2c(ccc1=O)C(NCCc1c[nH]c3ccccc13)CCC2 (stereo not given) | 3.16 | 3 mg/kg | – |
| Cn1c2c(ccc1=O)C(NCCc1ccc(C(F)(F)F)cc1)CCC2 (stereo not given) | 12.9 | – | – |
| C/C=C1\[C@H]2C=C(C)C[C@]1(N)c1ccc(=O)[nH]c1C2 [HUPERZINE A] | 0.08 | – | – |
| CCCn1c2c(ccc1=O)C(NCCC(C)(C)C)CCC2 (stereo not given) | 15.6 | – | – |
| CC(C)=CCn1c2c(ccc1=O)C(NCCc1ccc(F)c(F)c1)CCC2 (stereo not given) | 0.98 | – | – |
| Cn1c2c(ccc1=O)C(C)(N)CCC2 (stereo not given) | > 100 | – | – |
| CC1(N)CCCc2nc(O)ccc21 (stereo not given) | > 100 | – | – |
| C=CCn1c2c(ccc1=O)C(NCCc1ccc(Cl)c(Cl)c1)CCC2 (stereo not given) | 9.21 | – | – |

| SMILES | IC50 (Acetylcholinesterase) [µM] | Active dose (Mus musculus [1]) | Active dose (Mus musculus [2]) |
| --- | --- | --- | --- |
| COc1ccc(CCNC2CCCc3c2ccc(=O)n3CC=C(C)C)cc1OC (stereo not given) | 1.64 | – | – |
| CC(C)=CCn1c2c(ccc1=O)C(NCCc1ccccc1Cl)CCC2 (stereo not given) | 0.52 | – | – |
| CC(C)=CCn1c2c(ccc1=O)C(NCCc1ccc(Cl)c(Cl)c1)CCC2 (stereo not given) | 0.51 | – | – |
| NC1(Cc2ccccc2)CCCc2[nH]c(=O)ccc21 (stereo not given) | > 100 | – | – |
| Cn1c2c(ccc1=O)C(NCCCc1ccccc1)CCC2 (stereo not given) | 48.4 | – | – |
| CCCCCCn1c2c(ccc1=O)C(NCCc1ccc(Cl)c(Cl)c1)CCC2 (stereo not given) | 3.71 | – | – |
| Oc1ccc2c(n1)CCCC2NCCc1ccccc1 (stereo not given) | > 100 | – | – |
| CC(C)=CCn1c2c(ccc1=O)C(NCCc1ccc(Cl)c(C(F)(F)F)c1)CCC2 (stereo not given) | 0.79 | – | inactive |
| CC(C)CCn1c2c(ccc1=O)C(NCCc1ccc(Cl)c(Cl)c1)CCC2 (stereo not given) | 2.34 | 3 mg/kg | – |
| CC(C)n1c2c(ccc1=O)C(NCCc1ccc(Cl)c(Cl)c1)CCC2 (stereo not given) | 34.5 | – | – |
| Cn1c2c(ccc1=O)C(NCCc1ccccc1)CCC2 (stereo not given) | 18.6 | 1 mg/kg | – |
| CC(C)=CCn1c2c(ccc1=O)C(NCCc1ccc(Cl)cc1Cl)CCC2 (stereo not given) | 0.79 | 1 mg/kg and 3 mg/kg | – |
| CCCn1c2c(ccc1=O)C(NCCc1ccccn1)CCC2 (stereo not given) | 4.34 | – | inactive |
| O=c1ccc2c(n1CCc1ccccc1)CCCC2NCCc1ccc(Cl)c(Cl)c1 (stereo not given) | 50.4 | – | – |
| CCCn1c2c(ccc1=O)C(NCCc1cccs1)CCC2.O=C(O)/C=C/C(=O)O (stereo not given) | 5.97 | – | – |
| CC(C)=CCn1c2c(ccc1=O)C(N)CCC2 (stereo not given) | > 100 | – | – |
| C=C(C)Cn1c2c(ccc1=O)C(NCCc1ccc(Cl)c(Cl)c1)CCC2 (stereo not given) | 5.32 | 3 mg/kg | – |
| CC(C)=CCn1c2c(ccc1=O)C(NCCc1cccc(Cl)c1)CCC2 (stereo not given) | 0.52 | – | inactive |
